What is called IC50 is the concentration at which inhibition is half-maximal. A high value points to weaker potency.

Structures are written as SMILES. Activity calls are given as the source filed them. No cut-off for these calls is given here.

One data set has as its system Plasmodium falciparum. In words: Antimalarial activity against Plasmodium falciparum W2. It counts as functional, organism-based.
Conditions: not given
Put shortly:
(§1)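 Cultured P. falciparum parasites were exposed to compound, and inhibition of [³H]hypoxanthine uptake was measured to give the IC50. Values come from a single experiment.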
`COc1ccc(C(=O)/C=C/c2ccnc3ccccc23)c(F)c1` gave an IC50 of 4.5 µM.

On to `COc1cc(OC)cc(C(=O)/C=C/c2cccc3ccccc23)c1`, for which half-maximal inhibition (IC50) required 4.3 µM. This IC50 and that of the molecule before are within 1.5-fold of each other.

With `COc1ccc(C(=O)/C=C/c2cccc3ccccc23)c(OC)c1OC`, the half-inhibitory concentration (IC50) stood at 5.8 µM. The IC50 values of the last two molecules are within 1.5-fold of each other.

The molecule `COc1cccc(OC)c1C(=O)/C=C/c1ccc2ccccc2c1` registered an IC50 of 3.3 µM.

Turning to `COc1ccc(C(=O)/C=C/c2ccc3ccccc3n2)cc1F`, the IC50 came to 5.3 µM.

`COc1ccc(C(=O)/C=C/c2ccc3ccccc3n2)c(OC)c1` registered an IC50 of 1.2 µM.

In turn, `COc1ccc(OC)c(C(=O)/C=C/c2cnc3ccccc3c2)c1` came in with an IC50 of 2.7 µM.

Molecule `COc1ccc(C(=O)/C=C/c2cnc3ccccc3c2)cc1` had an IC50 of 3.3 µM.

`COc1cccc(OC)c1C(=O)/C=C/c1cccc2ccccc12` displayed a half-maximal inhibitory concentration (IC50) of 3.1 µM.

In the case of `COc1cc(C(=O)/C=C/c2cnc3ccccc3c2)cc(OC)c1OC`, half-maximal inhibition (IC50) required 14 µM.

Regarding `COc1ccc(C(=O)/C=C/c2cccc3ccccc23)cc1OC`, the half-maximal inhibitory concentration (IC50) was determined as 5 µM.

Consider `COc1cc(C(=O)/C=C/c2cccc3ccccc23)cc(OC)c1OC`, for which 4.8 µM corresponded to half-maximal inhibition (IC50).

With `COc1cccc(OC)c1C(=O)/C=C/c1ccnc2ccccc12`, the IC50 was 5.7 µM.

In the case of `COc1ccc(C(=O)/C=C/c2ccnc3ccccc23)c(OC)c1`, the IC50 was 2 µM.

Turning to `COc1cc(OC)cc(C(=O)/C=C/c2ccc3ccccc3c2)c1`, the IC50 was found to be 9.5 µM.

In the case of `COc1ccc(C(=O)/C=C/c2cnc3ccccc3c2)c(F)c1`, the IC50 turned out to be 3.1 µM.

`COc1ccc(OC)c(C(=O)/C=C/c2cccc3ccccc23)c1` returned a 50% inhibitory concentration (IC50) of 2.8 µM.

`O=C(/C=C/c1cnc2ccccc2c1)c1ccc(Cl)cc1Cl` came in with an IC50 of 6.3 µM.

`O=C(/C=C/c1cnc2ccccc2c1)c1ccc(F)c(F)c1` came in with an IC50 of 5.8 µM.

As to `COc1cc(OC)cc(C(=O)/C=C/c2cnc3ccccc3c2)c1`, the concentration for half-maximal inhibition (IC50) came out at 4.3 µM. This IC50 and that of the molecule before are within 1.5-fold of each other.

`COc1ccc(F)cc1C(=O)/C=C/c1cnc2ccccc2c1` returned an IC50 of 1.1 µM.

For `O=C(/C=C/c1ccnc2ccccc12)c1cc(F)ccc1F`, the half-maximal inhibitory concentration (IC50) was 8.6 µM.

As to `COc1cc(C(=O)/C=C/c2ccc3ccccc3c2)cc(OC)c1OC`, the 50% inhibitory concentration (IC50) came out at 6 µM.

The molecule `COc1ccc(C(=O)/C=C/c2cccc3ccccc23)cc1` showed an IC50 of 10 µM. Compared with the last molecule, the IC50 is about 1.7-fold higher.

The molecule `COc1ccc(OC)c(C(=O)/C=C/c2ccnc3ccccc23)c1` displayed an IC50 of 7.3 µM.

For `O=C(/C=C/c1cnc2ccccc2c1)c1ccc(F)cc1F`, the IC50 came out at 6.2 µM.

Consider `COc1ccc(C(=O)/C=C/c2ccc3ccccc3c2)c(OC)c1OC`, for which the half-maximal inhibitory concentration (IC50) was > 14 µM.

The next data set concerns Plasmodium falciparum. Description: Antimalarial activity against Plasmodium falciparum D6. It counts as functional, organism-based.
Conditions: not given
Put shortly: as §1
For `COc1ccc(C(=O)/C=C/c2ccnc3ccccc23)c(F)c1`, the 50% inhibitory concentration (IC50) worked out at 2.4 µM.

The molecule `COc1cc(OC)cc(C(=O)/C=C/c2cccc3ccccc23)c1` registered an IC50 of 4.5 µM. Compared with the last molecule, the IC50 is about 1.9-fold higher.

On to `COc1ccc(C(=O)/C=C/c2cccc3ccccc23)c(OC)c1OC`, for which it took 4.3 µM to reach half-maximal inhibition (IC50).

As to `COc1cccc(OC)c1C(=O)/C=C/c1ccc2ccccc2c1`, the 50% inhibitory concentration (IC50) amounted to 3.4 µM.

`COc1ccc(C(=O)/C=C/c2ccc3ccccc3n2)cc1F`: the concentration for half-maximal inhibition (IC50) amounted to 1.3 µM.

The molecule `COc1ccc(C(=O)/C=C/c2ccc3ccccc3n2)c(OC)c1` returned an IC50 of 2 µM.

Turning to `COc1ccc(OC)c(C(=O)/C=C/c2cnc3ccccc3c2)c1`, half-maximal inhibition (IC50) was put at 2 µM.

Turning to `COc1ccc(C(=O)/C=C/c2cnc3ccccc3c2)cc1`, the IC50 was 1.8 µM.

Molecule `COc1cccc(OC)c1C(=O)/C=C/c1cccc2ccccc12` showed an IC50 of 3.2 µM. This IC50 is about 1.8-fold higher than that of the molecule before.

`COc1cc(C(=O)/C=C/c2cnc3ccccc3c2)cc(OC)c1OC` showed a half-maximal inhibitory concentration (IC50) of 21 µM.

`COc1ccc(C(=O)/C=C/c2cccc3ccccc23)cc1OC` displayed a concentration for half-maximal inhibition (IC50) of 5.2 µM.

In turn, `COc1cc(C(=O)/C=C/c2cccc3ccccc23)cc(OC)c1OC` yielded an IC50 of 5.2 µM.

`COc1cccc(OC)c1C(=O)/C=C/c1ccnc2ccccc12` yielded a half-maximal inhibitory concentration (IC50) of 13 µM. This IC50 is about 2.5-fold higher than that of the molecule before.

With `COc1ccc(C(=O)/C=C/c2ccnc3ccccc23)c(OC)c1`, inhibition was half-maximal at 3 µM (IC50).

`COc1cc(OC)cc(C(=O)/C=C/c2ccc3ccccc3c2)c1`: 7.4 µM corresponded to half-maximal inhibition (IC50). This IC50 lies about 2.5-fold higher than the previous one.

The molecule `COc1ccc(C(=O)/C=C/c2cnc3ccccc3c2)c(F)c1` yielded an IC50 of 2.1 µM.

The molecule `COc1ccc(OC)c(C(=O)/C=C/c2cccc3ccccc23)c1` had an IC50 of 2.9 µM.

Take `O=C(/C=C/c1cnc2ccccc2c1)c1ccc(Cl)cc1Cl`: the IC50 amounted to 7.9 µM.

With `O=C(/C=C/c1cnc2ccccc2c1)c1ccc(F)c(F)c1`, the half-inhibitory concentration (IC50) stood at 8.5 µM.

In turn, `COc1cc(OC)cc(C(=O)/C=C/c2cnc3ccccc3c2)c1` displayed a half-maximal inhibitory concentration (IC50) of 11 µM.

`COc1ccc(F)cc1C(=O)/C=C/c1cnc2ccccc2c1` had an IC50 of 0.46 µM.

With `O=C(/C=C/c1ccnc2ccccc12)c1cc(F)ccc1F`, inhibition was half-maximal at 3.7 µM (IC50).

Consider `COc1cc(C(=O)/C=C/c2ccc3ccccc3c2)cc(OC)c1OC`, for which the concentration for half-maximal inhibition (IC50) is 6.6 µM. This IC50 lies about 1.8-fold higher than the previous one.

Turning to `COc1ccc(C(=O)/C=C/c2cccc3ccccc23)cc1`, the IC50 came to 9.1 µM. The IC50 values of the last two molecules are within 1.5-fold of each other.

For `COc1ccc(OC)c(C(=O)/C=C/c2ccnc3ccccc23)c1`, the half-inhibitory concentration (IC50) worked out at 3 µM.

Molecule `O=C(/C=C/c1cnc2ccccc2c1)c1ccc(F)cc1F` yielded an IC50 of 5 µM.

Take `COc1ccc(C(=O)/C=C/c2ccc3ccccc3c2)c(OC)c1OC`: the IC50 was > 14 µM.

The next data set deals with Plasmodium falciparum. Description: Resistance index, IC50 of Plasmodium falciparum W2/IC50 Plasmodium falciparum D6. The following applies: in vitro. It counts as ADME, organism-based. Put shortly: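 Ratio of IC50 against P. falciparum W2 to IC50 against strain D6. Each IC50 comes from in vitro inhibition of [3H]hypoxanthine uptake by the parasites, with values from a single experiment.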
With `COc1ccc(C(=O)/C=C/c2ccnc3ccccc23)c(F)c1`, the “Ratio IC50” value is 1.9.

With `COc1cc(OC)cc(C(=O)/C=C/c2cccc3ccccc23)c1`, the “Ratio IC50” value is on record as 0.96.

With `COc1ccc(C(=O)/C=C/c2cccc3ccccc23)c(OC)c1OC`, the “Ratio IC50” value is 1.3.

Take `COc1cccc(OC)c1C(=O)/C=C/c1ccc2ccccc2c1`: the “Ratio IC50” value came out at 0.97.

In the case of `COc1ccc(C(=O)/C=C/c2ccc3ccccc3n2)cc1F`, the “Ratio IC50” value turned out to be 4.1.

As for `COc1ccc(C(=O)/C=C/c2ccc3ccccc3n2)c(OC)c1`, the “Ratio IC50” value amounted to 0.6.

With `COc1ccc(OC)c(C(=O)/C=C/c2cnc3ccccc3c2)c1`, the “Ratio IC50” value came out at 1.4.

On to `COc1ccc(C(=O)/C=C/c2cnc3ccccc3c2)cc1`, for which the “Ratio IC50” value is 1.8.

With `COc1cccc(OC)c1C(=O)/C=C/c1cccc2ccccc12`, the “Ratio IC50” value amounted to 0.97.

Turning to `COc1cc(C(=O)/C=C/c2cnc3ccccc3c2)cc(OC)c1OC`, the “Ratio IC50” value came out at 0.67.

As to `COc1ccc(C(=O)/C=C/c2cccc3ccccc23)cc1OC`, the “Ratio IC50” value is reported as 0.96.

As for `COc1cc(C(=O)/C=C/c2cccc3ccccc23)cc(OC)c1OC`, the “Ratio IC50” value is listed as 0.92.

In the case of `COc1cccc(OC)c1C(=O)/C=C/c1ccnc2ccccc12`, the “Ratio IC50” value is listed as 0.44.

For `COc1ccc(C(=O)/C=C/c2ccnc3ccccc23)c(OC)c1`, the “Ratio IC50” value is on record as 0.67.

On to `COc1cc(OC)cc(C(=O)/C=C/c2ccc3ccccc3c2)c1`, for which the “Ratio IC50” value turned out to be 1.3.

For `COc1ccc(C(=O)/C=C/c2cnc3ccccc3c2)c(F)c1`, the “Ratio IC50” value came to 1.5.

Consider `COc1ccc(OC)c(C(=O)/C=C/c2cccc3ccccc23)c1`, for which the “Ratio IC50” value was found to be 0.97.

`O=C(/C=C/c1cnc2ccccc2c1)c1ccc(Cl)cc1Cl`: the “Ratio IC50” value was found to be 0.8.

As to `O=C(/C=C/c1cnc2ccccc2c1)c1ccc(F)c(F)c1`, the “Ratio IC50” value is on record as 0.68.

For the molecule `COc1cc(OC)cc(C(=O)/C=C/c2cnc3ccccc3c2)c1`, the “Ratio IC50” value amounted to 0.39.

For the molecule `COc1ccc(F)cc1C(=O)/C=C/c1cnc2ccccc2c1`, the “Ratio IC50” value is 2.4.

With `O=C(/C=C/c1ccnc2ccccc12)c1cc(F)ccc1F`, the “Ratio IC50” value is recorded as 2.3.

Turning to `COc1cc(C(=O)/C=C/c2ccc3ccccc3c2)cc(OC)c1OC`, the “Ratio IC50” value is on record as 0.91.

As for `COc1ccc(C(=O)/C=C/c2cccc3ccccc23)cc1`, the “Ratio IC50” value is 1.1.

Take `COc1ccc(OC)c(C(=O)/C=C/c2ccnc3ccccc23)c1`: the “Ratio IC50” value came out at 2.4.

Turning to `O=C(/C=C/c1cnc2ccccc2c1)c1ccc(F)cc1F`, the “Ratio IC50” value is reported as 1.2.

The next data set relates to Mus musculus. In words: Effect on survival of mice (Mus musculus) infected with Plasmodium berghei at 640 mg/kg, perorally. It is filed as functional, organism-based. Further details: dose 640 mg/kg.
Conditions: not given
Put shortly: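 Mice were inoculated intraperitoneally on day 0 with 1.0 × 10⁶ P. berghei P-line-infected red cells. Compound was dissolved in DMSO, diluted with 0.5% hydroxyethylcellulose and 0.1% Tween, and given orally once daily on days 3–7 at 640 mg/kg/dose. Survival of five treated mice was compared with five untreated infected controls.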
In the case of `CCN(CC)CCCC(C)Nc1ccnc2cc(Cl)ccc12` (stereo unspecified), the outcome was Active.
